Screens deposited in PubChem by several laboratories.
Hsp70 activator: Hsp70 transcriptional activation, primary screen. 0.04% of 200,000 active. AID 1203. HeLa Hsp70 promoter luciferase reporter, luminescence; scaled: vehicle 0, proteasome-inhibitor control 100%. activation, % at 10 µM;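 active = activation above the mean across all tested compounds plus 3 SD, cutoff set per campaign, cut at about 5.5% in these data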;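 note: 100% = MG132 at 30 µM as the positive control and 0% = DMSO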
Wee1 stabilizer: inhibitors of human Wee1 degradation; P30291; HeLa Luc-Wee1K328M stability, luciferase luminescence; 100% = proteasome inhibitor MG132 effect; reporter increase, % at 5 µM; 1.2% of 220,000 active; AID 1321;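 active = activation above the mean of all tested compounds plus 3 SD, set per screening run, cut at about 8.8% in these data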;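 note: cells exposed to compound for 20 h before luminescence read; 0% = DMSO alone and 100% = MG132 at 30 µM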
Mdm2 ligase inh: Mdm2 E3 ligase (human) inhibition; AID 1230; signal enhancement, % at 5 µM; Q00987; cell-based MDM2 ubiquitination luciferase reporter, 2 h; 0 = plate control, 100 = twice control, blank-subtracted; 0.11% of 210,000 active;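 active = signal enhancement of 30% or more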;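 note: luminescence tracks abundance of the self-degrading MDM2-luciferase fusion protein; higher signal means inhibition of MDM2 E3 ligase activity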
Target sequence (Q00987 whole entry, looked up, the tested form may be a part): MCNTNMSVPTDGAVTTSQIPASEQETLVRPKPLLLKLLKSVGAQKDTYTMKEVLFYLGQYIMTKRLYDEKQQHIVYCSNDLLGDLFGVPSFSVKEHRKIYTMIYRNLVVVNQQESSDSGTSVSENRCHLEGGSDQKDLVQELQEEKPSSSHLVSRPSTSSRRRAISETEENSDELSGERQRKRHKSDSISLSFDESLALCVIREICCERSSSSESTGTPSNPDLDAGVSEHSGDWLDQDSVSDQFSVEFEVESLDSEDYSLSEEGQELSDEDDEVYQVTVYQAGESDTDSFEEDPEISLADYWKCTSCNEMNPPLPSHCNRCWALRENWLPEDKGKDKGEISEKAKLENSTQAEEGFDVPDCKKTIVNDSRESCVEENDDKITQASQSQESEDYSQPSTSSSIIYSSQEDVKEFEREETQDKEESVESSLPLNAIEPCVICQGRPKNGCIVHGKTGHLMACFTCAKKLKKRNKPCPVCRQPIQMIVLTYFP
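Material: Stable MDM2–luciferase fusion reporter cells | Amount: 2000 cells seeded into each well | Dosing: One concentration, 5 µM, with 0.2% DMSO | Incubation: 4 h cell settling then 2 h compound exposure, 37 °C | Measured by: Luciferase luminescence | Read-out basis: % enhancement relative to plate controls after blank subtraction | Benchmarks: Control and blank well means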
Calpain2 inh: calpain II (pig) inhibition; purified calpain II, fluorogenic peptide substrate, 30 min; inhibition, % at 16 µM; 0.37% of 220,000 active;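 active = inhibition above about 50%, limit read from the data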
Pf gametocyte: inhibitors of late stage P. falciparum gametocyte viability | 0.065% of 150,000 active | inhibition, % at 10.9 µM | P. falciparum stage V gametocytes, ATP luminescence, 24 h;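 active = inhibition above the mean plus 3 SD of compounds within the control limits, set per campaign, cut at about 38% in these data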;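 note: 0% = DMSO wells and 100% = medium only without gametocytes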
* = called active by the depositor; i = inactive; x = no result given. Rows were chosen to be rich in hits. Some 1.5% of all compounds tested hit in one or more screens of this group.

SMILES | Hsp70 activator | Wee1 stabilizer | Mdm2 ligase inh | Calpain2 inh | Pf gametocyte
Cc1ccc(NS(=O)(=O)c2ccc(NC(=O)c3ccccc3C(=O)O)cc2)cc1C | x | x | x | x | 2
COc1ccc(C(=O)NCCOC(C)C)cc1OC1CCN(C(C)=O)CC1 | x | x | x | x | 1
CSc1cccc(NC(=O)CSc2ccc(Cl)cc2)c1 | 0 | -1 | -16 | 51* | x
COc1cc(/C=C2\SC(=S)NC2=O)ccc1OS(=O)(=O)c1ccccc1 | 0 | -3 | -13 | 62* | x
O=C(Nc1ccc(CN2CCS(=O)(=O)CC2)cc1)c1ccc(C(F)(F)F)cc1 | x | -2 | -17 | 9 | -1
CC1CCCC(NC(=O)/C=C/c2c(F)cccc2Cl)C1C (stereo not given) | x | x | x | x | 8
CCOC(=O)c1c(-c2ccccc2)csc1NC(=O)CSc1nnnn1C | 0 | -1 | -2 | -11 | -2
COC(=O)c1cc2ccsc2n1CC(=O)N1CCCc2ccccc21 | 0 | 20* | 0 | 0 | 5
Cc1cc(C)cc(NC(=O)N2c3ccccc3NC(=O)CC2C)c1 (stereo not given) | x | 9.6* | 2 | 9 | 3
CCC(C)c1ccc(S(=O)(=O)N2CCN3CCCC3C2)cc1 (stereo not given) | x | x | x | x | 16
O=c1ccc(Cl)nn1-c1ccccc1 | x | x | x | x | -7
Cc1c(O)ccc(-c2n[nH]c(C(=O)O)c2-c2nc3ccccc3s2)c1O | x | 10* | -13 | 6 | 4
N#Cc1c(N)nc2c(c1-c1ccccc1)CCCC2 | 0 | 0 | -15 | -25 | -1
Cc1onc(-c2ccccc2Cl)c1C(N)=O | 0 | 0 | -8 | -11 | 0
Fc1ccc(-c2nc(-c3cnccn3)no2)c(Cl)c1 | x | 9.4* | -34 | 10 | -6
O=C(Nc1ccc(CN2CCS(=O)(=O)CC2)cc1)c1ccc(F)cc1 | x | 9.7* | -9 | -19 | -20
O=C(N/N=C/c1cccc([N+](=O)[O-])c1)c1cc[n+](CCO)cc1 | x | x | x | x | -4
O=C(CSc1cccs1)Nc1ccc(Cl)cc1 | x | 10* | -12 | 14 | -9
O=C(OCc1c(-c2ccccc2)ncc2ccccc12)c1cccc(Br)c1 | x | x | x | x | -14
CCOc1ccc(S(=O)(=O)NCc2ccc3c(c2)OCO3)cc1NC(C)=O | x | x | x | x | 2
CCCCc1ccc(NC(=O)C2CCCO2)cc1 (stereo not given) | 0 | 0 | -4 | 53* | x
O/N=C(\c1ccc(Cl)cc1)c1cc2ccccc2o1 | 0 | 6 | -2 | 65* | x
COc1ccc(/C=C2\SC(=S)NC2=O)cc1OS(=O)(=O)c1ccc(NC(C)=O)cc1 | 0 | 0 | -6 | -64 | -12
O=C(Nc1nccs1)c1cn(-c2ccccc2)nc1-c1ccncc1 | 0 | 5 | -28 | -96 | 69*
C[C@H](CO)N1C[C@H](C)[C@@H](CN(C)Cc2ccncc2)Oc2c(NS(=O)(=O)c3cccs3)cccc2C1=O | x | x | x | x | -12
SMILES | Hsp70 activator | Wee1 stabilizer | Mdm2 ligase inh | Calpain2 inh | Pf gametocyte
CC(=O)Nc1ccc(S(=O)(=O)NCc2cn3c(C)csc3n2)cc1 | 0 | -3 | 3 | 14 | x
CCN(C(=O)c1cc2cc3ccc(C)cc3nc2o1)c1ccc(OC)cc1 | 1 | 1 | -10 | 5 | -29
CCCCNC(=O)c1ccc(NC(=O)C2CCCO2)cc1 (stereo not given) | 0 | -2 | -17 | 15 | x
COC(=O)c1cc(=O)c2c(C)nc(C(Cl)(Cl)Cl)nc2[nH]1 | 0 | 10* | 0 | 15 | -6
CC(COc1ccccc1)N1CCC(CO)(CCc2ccccc2)CC1 (stereo not given) | 1 | -1 | -5 | 3 | x
CCCCN1CC(=O)N2[C@H]3c4cc(C)ccc4OC[C@@H]3[C@H](C(=O)OCC)[C@]2(C)C1=O | x | x | x | x | -28
N#Cc1c(N)nc2c(c1-c1cccc(O)c1)CCCCCC2 | 0 | -3 | 147* | 24 | x
CCOc1ccc(-c2cnc(NCc3cccc4ccccc34)n2CCOC)cc1 | x | x | x | x | 5
COC(=O)c1c(-c2ccccc2Cl)noc1/C=C/N(C)C | 0 | -2 | 42* | 7 | 6
Cc1ccnc(Nc2nc3ccccc3o2)n1 | 0 | -2 | -44 | 133* | x
COc1ccc(Oc2nc(-c3cccnc3)nc3ccccc23)cc1 | x | -2 | -9 | 3 | 12
CCC(=O)N(CCc1ccccc1)Cc1cc2cccc(C)c2[nH]c1=O | x | x | x | x | 23
Cc1c(C(=O)N2CCN(c3ccccn3)CC2)sc2ncnc(N3CCOCC3)c12 | 0 | -1 | x | 13 | -26
COc1ccc(CCNC(=O)c2cc3cc(F)ccc3nc2C)cc1OC | x | x | x | x | -15
CCOc1cc(/C=N/Nc2ccc(C(=O)O)cc2)ccc1OC(=O)c1ccccc1C | x | 1 | -13 | 82* | -5
CCCC(=O)Nc1nnc(-c2ccco2)s1 | 0 | 9 | -14 | 2 | -23
O=C(NC(=S)Nc1ccc(F)cc1)c1ccc2c(c1)OCCO2 | 0 | 9.5* | -9 | 21 | x
C=CCNc1ncnc2sc(SC)nc12 | x | 10* | -17 | -3 | x
CCCCN(C)C(=O)c1cc2cc3cc(OC)ccc3nc2o1 | 0 | 10* | 4 | i | -13
Cc1ccc(S(=O)(=O)n2ccc(-c3cccc(OCc4c(F)cccc4Cl)c3)n2)cc1 | 0 | -2 | -11 | 6 | x
Fc1ccccc1CSc1nc2ncccc2[nH]1 | 0 | 10* | -5 | -4 | x
CN(/C=C/c1c([N+](=O)[O-])c(=O)n(C)c(=O)n1C)c1ccccc1 | 0 | 9.4* | -2 | 18 | -1
CC(C)Cn1c(-c2csc3c2CCCC3)n[nH]c1=S | 0 | 2 | -4 | 50* | x
CCOC(=O)C1=C(N)Oc2cc(O)ccc2C1c1ccc(Br)cc1 (stereo not given) | x | x | x | x | 12
COc1ccc(C2CC(c3ccccc3)=NN2C(=O)CSc2nnnn2-c2cccc(C)c2)cc1 (stereo not given) | x | x | x | x | 5
SMILES | Hsp70 activator | Wee1 stabilizer | Mdm2 ligase inh | Calpain2 inh | Pf gametocyte
CCNc1nc(SC(C)C(=O)Nc2ccccc2)nc(N(C)C)n1 (stereo not given) | 0 | 0 | 8 | -16 | -7
Cc1cccc(N(C(=O)C(F)(F)F)C(C(=O)NC2CCCCC2)c2cccs2)c1 (stereo not given) | 0 | 3 | -17 | 4 | x
O=S(=O)(NCCN1CCOCC1)c1cc(Cl)c(Cl)cc1Cl | x | x | x | x | -8
COc1ccc2nc(SCC(=O)c3ccco3)[nH]c2c1 | 0 | 9.1* | -13 | 2 | -4
O=C(Nc1ccc(NC(=O)C2CCCCC2)nc1)c1cccs1 | 0 | 1 | 2 | 9 | -7
CC(C)Nc1nc(SC(C)C(=O)Nc2ccccc2)nc(N(C)C)n1 (stereo not given) | 0 | 10* | -31 | -15 | 11
COc1ccc(/C=C/C(=O)Oc2cccc(/C=N/NC(=O)c3cccc(F)c3)c2)cc1 | 0 | 14* | -34 | 26 | x
